Assay results from ChEMBL document CHEMBL5329221, “A covalent fragment-based strategy targeting a novel cysteine to inhibit activity of mutant EGFR kinase” (RSC Med Chem, 2023).
Active and inactive are the calls of the source. No cut-off for these calls is given here.

How the values were obtained:
[1] = tested on: Epidermal growth factor receptor (Homo sapiens), P00533 [T790M,L858R,C797S,E865A,E866A,K867A]; assay: Binding affinity to N-terminal His6-tagged human EGFR T790M/L858R/C797S/E865A/E866A/K867A mutant expressed in Sf9 cells at pH 7.4 assessed as covalent adduct formation incubated for 1 hrs by TOF-MS analysis
[2] = tested on: Epidermal growth factor receptor (Homo sapiens), P00533 [T790M,L858R,E865A,E866A,K867A]; assay: Binding affinity to N-terminal His6-tagged human EGFR T790M/L858R/E865A/E866A/K867A mutant expressed in Sf9 cells at pH 7.4 assessed as covalent adduct formation incubated for 1 hrs by TOF-MS analysis
[3] = target: Epidermal growth factor receptor (Homo sapiens, UniProt P00533, C797S/L858R/T790M); assay: Inhibition of N-terminal His6-tagged human EGFR L858R/T790M/C797S mutant expressed in Sf9 cells assessed as decrease in substrate phosphorylation using Ulight-JAK1 peptide as substrate incubated for 1.5 hrs in presence of ATP by TR-FRET based LANCE Ultra kinase assay
Outline: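 LANCE Ultra TR-FRET assay with 0.25 nM EGFR_TM, 1 µM ATP, 50 nM ULight-JAK1 peptide, 50 mM HEPES pH 7.5, 10 mM MgCl2, 5 mM MnCl2, 1 mM DTT, 0.015% Brij35, 5% DMSO, 1.5 h at 23°C. EDTA stop, Eu-anti-pTyr PT66, 1 h. Signal is the 665/620 nm ratio, normalised to no-protein controls. IC50 from a four-parameter fit, otherwise % inhibition at the top concentration.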

[4] = target: Epidermal growth factor receptor (Homo sapiens) (UniProt P00533); assay: Binding affinity to N-terminal twin Strep-tagged human wild type EGFR (694 to 1022 residues) expressed in Sf9 cells at pH 7.4 assessed as covalent adduct formation preincubated with maleimide followed by compound addition and measured after 1 hrs by TOF-MS analysis
[5] = tested on: Epidermal growth factor receptor (Homo sapiens), P00533 [T790M,L858R,C797S,E865A,E866A,K867A]; assay: Binding affinity to N-terminal His6-tagged human EGFR T790M/L858R/C797S/E865A/E866A/K867A mutant expressed in Sf9 cells at pH 7.4 incubated for 1 hrs by TOF-MS analysis
[6] = tested on: Epidermal growth factor receptor (Homo sapiens), P00533 [L858R,T790M,C797S]; assay: Inhibition of N-terminal His6-tagged human EGFR L858R/T790M/C797S mutant expressed in Sf9 cells assessed as decrease in substrate phosphorylation using Ulight-JAK1 peptide as substrate at 500 uMincubated for 1.5 hrs in presence of ATP by TR-FRET based LANCE Ultra kinase assay
[7] = tested on: Epidermal growth factor receptor (Homo sapiens), P00533 [T790M,L858R,E865A,E866A,K867A]; assay: Binding affinity to N-terminal His6-tagged human EGFR T790M/L858R/E865A/E866A/K867A mutant expressed in Sf9 cells at pH 7.4 assessed as covalent adduct formation preincubated with nazartinib followed by compound addition and measured after 1 hrs by TOF-MS analysis

C=CC(=O)Nc1ccc2c(C)n(C)nc2c1
Activity [1]: Active | Activity [2]: Active

C=CC(=O)Nc1cc(-c2cn(C)c3ccccc23)ccn1
IC50 [3]: 9 µM

C=CC(=O)Nc1ccccn1
Activity [1]: Active | Activity [4]: inactive | IC50 [3]: > 500 µM | Activity [5]: Active | inhibition [6]: 52.3% | Activity [7]: inactive | Activity [2]: Active

C=CC(=O)Nc1ccc[nH]c1=O
Activity [1]: Active | Activity [2]: Active

C=CC(=O)Nc1cccc(C(C)=O)c1
Activity [1]: Active | Activity [2]: Active

C=CC(=O)Nc1cccc(O)c1
Activity [1]: Active | Activity [2]: Active

C=CC(=O)Nc1cccc2c1ncn2C
Activity [1]: Active | Activity [2]: Active

C=CC(=O)Nc1cccc(NC(C)=O)n1
Activity [1]: Active | Activity [2]: Active

C=CC(=O)Nc1cc(N(C)C)n2nc(C)cc2n1
Activity [1]: Active | Activity [2]: Active

C=CC(=O)Nc1ccc2cccnc2c1
Activity [1]: Active | Activity [4]: inactive | Activity [5]: Active | Activity [7]: inactive | Activity [2]: Active

C=CC(=O)Nc1cc2ccccn2n1
Activity [1]: Active | Activity [4]: inactive | Activity [5]: Active | Activity [7]: inactive | Activity [2]: Active

C=CC(=O)Nc1cc(-c2ccccc2)ccn1
IC50 [3]: 32 µM
